Reference: ChEMBL document CHEMBL4024792, “(N-Hydroxycarbonylbenylamino)quinolines as Selective Histone Deacetylase 6 Inhibitors Suppress Growth of Multiple Myeloma in Vitro and in Vivo” (J Med Chem, 2018)
The source made the active and inactive calls. The rule behind the calls is not given here.

How the values were obtained:
[1] = molecular target: T1, Protein deacetylase HDAC6 (Homo sapiens, UniProt Q9UBN7); assay: Inhibition of full length recombinant human N-terminal GST-tagged HDAC6 expressed in baculovirus infected insect cells using RHK-K(Ac)-AMC as substrate after 90 mins by fluorescence assay
T1 sequence (Q9UBN7 whole entry): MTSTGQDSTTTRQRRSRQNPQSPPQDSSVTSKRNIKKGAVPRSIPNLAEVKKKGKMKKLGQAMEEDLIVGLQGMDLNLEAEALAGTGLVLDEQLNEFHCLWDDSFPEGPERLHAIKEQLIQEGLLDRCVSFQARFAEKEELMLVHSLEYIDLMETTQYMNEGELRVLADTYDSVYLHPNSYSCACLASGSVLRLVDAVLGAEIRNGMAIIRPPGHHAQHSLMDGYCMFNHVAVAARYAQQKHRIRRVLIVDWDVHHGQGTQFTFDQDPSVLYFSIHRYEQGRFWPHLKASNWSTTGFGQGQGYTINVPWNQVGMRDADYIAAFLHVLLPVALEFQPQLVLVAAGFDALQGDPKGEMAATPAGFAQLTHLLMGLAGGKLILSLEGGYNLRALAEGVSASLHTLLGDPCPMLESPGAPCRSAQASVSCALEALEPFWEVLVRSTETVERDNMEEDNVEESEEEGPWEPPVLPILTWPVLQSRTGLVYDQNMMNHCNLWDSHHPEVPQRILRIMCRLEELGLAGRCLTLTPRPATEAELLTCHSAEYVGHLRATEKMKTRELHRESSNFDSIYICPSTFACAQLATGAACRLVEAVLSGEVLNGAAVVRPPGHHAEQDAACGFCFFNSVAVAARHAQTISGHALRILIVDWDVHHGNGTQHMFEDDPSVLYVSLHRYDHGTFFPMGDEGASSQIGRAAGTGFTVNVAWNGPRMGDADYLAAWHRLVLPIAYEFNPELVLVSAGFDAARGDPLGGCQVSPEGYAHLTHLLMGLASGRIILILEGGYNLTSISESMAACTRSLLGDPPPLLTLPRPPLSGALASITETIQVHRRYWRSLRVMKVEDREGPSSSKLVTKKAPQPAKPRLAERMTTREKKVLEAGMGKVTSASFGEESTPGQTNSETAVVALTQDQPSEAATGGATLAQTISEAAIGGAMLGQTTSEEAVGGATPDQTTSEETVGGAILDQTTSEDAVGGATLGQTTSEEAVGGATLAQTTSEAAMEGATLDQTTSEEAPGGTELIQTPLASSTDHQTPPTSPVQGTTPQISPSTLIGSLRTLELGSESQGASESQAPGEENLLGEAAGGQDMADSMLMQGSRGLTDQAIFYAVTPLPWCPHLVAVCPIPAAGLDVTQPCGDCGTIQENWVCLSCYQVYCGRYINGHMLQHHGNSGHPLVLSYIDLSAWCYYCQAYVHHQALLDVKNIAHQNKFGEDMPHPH

[2] = Apparent permeability from apical to basolateral side in human Caco2 cells at 10 uM after 2 hrs by LC-MS/MS analysis; type: ADME, cell-based; settings: Caco-2
Outline: (§1)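 Caco-2 cells seeded at 8.4 × 10^4 cells/cm2 on polycarbonate inserts for 21 days. For A→B, donor was apical (HBSS/MES pH 6.5, 10 µM compound) and receiver basolateral (HBSS/HEPES pH 7.4). For B→A, donor was basolateral (HBSS/HEPES pH 7.4, 10 µM) and receiver apical (HBSS/MES pH 6.5). Incubated at 37 °C for 2 h. Receiver sampled at 30, 60, 90 and 120 min, donor at 0 and 120 min.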

[3] = Apparent permeability from basolateral to apical side in human Caco2 cells at 10 uM after 2 hrs by LC-MS/MS analysis; type: ADME, cell-based; settings: Caco-2; outline: as §1
[4] = Apparent permeability from apical to basolateral side in human Caco2 cells assessed as drug recovery at 10 uM after 2 hrs by LC-MS/MS analysis; type: ADME, cell-based; settings: Caco-2, read-out: Drug recovery; outline: as §1
[5] = Apparent permeability from basolateral to apical side in human Caco2 cells assessed as drug recovery at 10 uM after 2 hrs by LC-MS/MS analysis; type: ADME, cell-based; settings: Caco-2, read-out: Drug recovery; outline: as §1
[6] = Efflux ratio of apparent permeability from in human Caco2 cells at 10 uM after 2 hrs by LC-MS/MS analysis; type: ADME, cell-based; settings: Caco-2; outline: as §1
[7] = test system: RPMI-8226; assay: Antiproliferative activity against human RPMI8226 cells after 48 hrs by SRB assay; type: functional; settings: RPMI-8226, 48 h
Outline: (§2)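 Cells were exposed to test compounds at the indicated concentrations for 48 h. They were then fixed with 10% trichloroacetic acid, stained 30 min with 0.4% SRB in 1% AcOH, and washed with 1% AcOH. Bound dye was solubilized in 10 mM Tris base and OD read at 510 nm. Lines cultured in RPMI 1640 with 20% FBS and penicillin/streptomycin, 37°C, 5% CO2.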

[8] = test system: U-266; assay: Antiproliferative activity against human U266 cells after 48 hrs by SRB assay; type: functional; settings: U-266, 48 h; outline: as §2
[9] = test system: NCI-H929; assay: Antiproliferative activity against human NCI-H929 cells after 48 hrs by SRB assay; type: functional; settings: NCI-H929, 48 h; outline: as §2
[10] = Antiproliferative activity against human HS5 cells after 48 hrs by SRB assay; type: cell-based; outline: as §2
[11] = test system: RPMI-8226; assay: Cell cycle arrest in human RPMI8226 cells assessed as accumulation at sub-G1 phase at 2.5 nM after 24 hrs by propidium iodide staining based flow cytometry (reference value: 12.25%); type: functional
[12] = test system: RPMI-8226; assay: Cell cycle arrest in human RPMI8226 cells assessed as accumulation at G0/G1 phase at 2.5 nM after 24 hrs by propidium iodide staining based flow cytometry (reference value: 44.67%); type: functional
[13] = test system: RPMI-8226; assay: Cell cycle arrest in human RPMI8226 cells assessed as accumulation at S phase at 2.5 nM after 24 hrs by propidium iodide staining based flow cytometry (reference value: 19.53%); type: functional
[14] = test system: RPMI-8226; assay: Cell cycle arrest in human RPMI8226 cells assessed as accumulation at G2/M phase at 2.5 nM after 24 hrs by propidium iodide staining based flow cytometry (reference value: 23.94%); type: functional
[15] = test system: U-266; assay: Cell cycle arrest in human U266 cells assessed as accumulation at G0/G1 phase at 2.5 nM after 24 hrs by propidium iodide staining based flow cytometry (reference value: 40.29%); type: functional
[16] = test system: U-266; assay: Cell cycle arrest in human U266 cells assessed as accumulation at S phase at 2.5 nM after 24 hrs by propidium iodide staining based flow cytometry (reference value: 14.05%); type: functional
[17] = test system: U-266; assay: Cell cycle arrest in human U266 cells assessed as accumulation at G2/M phase at 2.5 nM after 24 hrs by propidium iodide staining based flow cytometry (reference value: 35.13%); type: functional
[18] = test system: NCI-H929; assay: Cell cycle arrest in human NCI-H929 cells assessed as accumulation at sub-G1 phase at 2.5 nM after 24 hrs by propidium iodide staining based flow cytometry (reference value: 5.59%); type: functional
[19] = test system: NCI-H929; assay: Cell cycle arrest in human NCI-H929 cells assessed as accumulation at G0/G1 phase at 2.5 nM after 24 hrs by propidium iodide staining based flow cytometry (reference value: 49.39%); type: functional
[20] = test system: NCI-H929; assay: Cell cycle arrest in human NCI-H929 cells assessed as accumulation at S phase at 2.5 nM after 24 hrs by propidium iodide staining based flow cytometry (reference value: 13.5%); type: functional
[21] = test system: NCI-H929; assay: Cell cycle arrest in human NCI-H929 cells assessed as accumulation at G2/M phase at 2.5 nM after 24 hrs by propidium iodide staining based flow cytometry (reference value: 31.63%); type: functional
[22] = test system: RPMI-8226; assay: Induction of apoptosis in human RPMI8226 cells at 2.5 nM after 24 hrs by Annexin V/propidium iodide staining based flow cytometry; type: functional, cell-based
[23] = test system: U-266; assay: Induction of apoptosis in human U266 cells at 2.5 nM after 24 hrs by Annexin V/propidium iodide staining based flow cytometry; type: functional, cell-based
[24] = test system: NCI-H929; assay: Induction of apoptosis in human NCI-H929 cells at 2.5 nM after 24 hrs by Annexin V/propidium iodide staining based flow cytometry; type: functional, cell-based
[25] = test system: RPMI-8226; assay: Antitumor activity against human RPMI8226 cells xenografted in nude mouse assessed as tumor growth inhibition at 1 mg/kg, iv or ip administered once in week for 35 days relative to control; type: functional; settings: RPMI-8226, 840 h, read-out: TGI
Outline: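 RPMI 8226 cells (1 × 10^7) implanted s.c. in eight-week-old male nude mice. At mean tumor volume 200 mm3, mice randomized into four groups (n = 8). Caliper measurement every 3–4 days, volume L×W²/2. %TGI computed from treated versus control volume changes relative to time 0.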

[26] = test system: Mus musculus; assay: Toxicity in nude mouse xenografted with human RPMI8226 cells assessed as death at 1 mg/kg, iv or ip administered once in week for 35 days; type: organism-based; settings: in vivo, 840 h
Outline: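 Male nude mice, eight weeks old, received 1 × 10^7 RPMI 8226 cells subcutaneously. At a mean tumour volume of 200 mm3 they were randomised into four groups (n = 8). Dosing was 1 mg/kg i.v./i.p. once weekly, with vehicle 0.5% EtOH/0.5% Cremophor in 5% dextran. Treatment-related deaths were recorded, and caliper measurements were taken every 3–4 days.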

SMILES: O=C(NO)c1ccc(CNc2ccc3ccccc3n2)cc1
- IC50 [1]: 4.24 nM

SMILES: O=C(NO)c1ccc(CNc2cnc3ccccc3c2)cc1
- IC50 [1]: 403 nM

SMILES: O=C(/C=C/c1ccc(CNc2cccc3cccnc23)cc1)NO
- IC50 [1]: 41.7 nM

SMILES: COC(=O)c1ccccc1-c1c2ccc(=N)cc-2oc2cc(N)ccc12.Cl [RHODAMINE123]
- Papp A→B at 2 h, 10 µM [2]: 1.16 ×10⁻⁶ cm/s
- Papp B→A at 2 h, 10 µM [3]: 7.52 ×10⁻⁶ cm/s
- recovery at 2 h, 10 µM [4]: 89.8%
- recovery at 2 h, 10 µM [5]: 93.9%
- efflux ratio at 2 h, 10 µM [6]: 6.5

SMILES: O=C(NO)c1ccc(CNc2ccc3cccnc3c2)cc1
- IC50 [1]: 3.25 nM

SMILES: O=C(NO)c1ccc(CNc2cccc3cnccc23)cc1
- IC50 [1]: 2.33 nM

SMILES: O=C(NO)c1ccc(CNc2cccc3ccncc23)cc1
- IC50 [1]: 3.35 nM

SMILES: O=C(NO)c1ccc(NCc2cccc3cccnc23)cc1
- IC50 [1]: 7.4 nM

SMILES: O=C(NO)c1ccc(Nc2cccc3cccnc23)cc1
- IC50 [1]: 129 nM

SMILES: O=C(CCCCCCNC(=O)c1cnc(N(c2ccccc2)c2ccccc2)nc1)NO [RICOLINOSTAT]
- GI50 [7]: 6400 nM
- GI50 [8]: > 100000 nM
- GI50 [9]: > 100000 nM
- GI50 at 48 h [10]: > 100000 nM

SMILES: O=C(NO)c1ccc(C(=O)Nc2cccc3cccnc23)cc1
- IC50 [1]: 265 nM

SMILES: O=C(NO)c1ccc(C(=O)Nc2cccc3ncccc23)cc1
- IC50 [1]: 525 nM

SMILES: O=C(NO)c1ccc(CNc2cccc3c2CCC3)cc1
- IC50 [1]: 19.6 nM

SMILES: CC(C)C[C@H](NC(=O)[C@H](Cc1ccccc1)NC(=O)c1cnccn1)B(O)O [BORTEZOMIB]
- Activity [11]: 10.55%
- Activity [12]: 42.97%
- Activity [13]: 15.19%
- Activity [14]: 31.53%
- Activity [15]: 32.66%
- Activity [16]: 7.8%
- Activity [17]: 32.22%
- Activity [18]: 42.44%
- Activity [19]: 29.87%
- Activity [20]: 11.59%
- Activity [21]: 16.32%
- Activity [22]: Active
- Activity [23]: Active
- Activity [24]: Active
- inhibition in vivo at 1 mg/kg [25]: 70.1%
- Activity [26]: Toxic

SMILES: Cc1ccc2cccc(NCc3ccc(C(=O)NO)cc3)c2n1
- IC50 [1]: 11.4 nM

SMILES: O=C(NO)c1ccc(CNc2ccnc3ccccc23)cc1
- IC50 [1]: 21.5 nM

SMILES: O=C(NO)c1ccc(CSc2cccc3cccnc23)cc1
- IC50 [1]: 9.48 nM

SMILES: O=C(NO)c1ccc(CCc2cccc3cccnc23)cc1
- IC50 [1]: 41.7 nM

SMILES: O=C(NO)c1ccc(COc2cccc3cccnc23)cc1
- IC50 [1]: 2.83 nM

SMILES: O=C(NO)c1cccc(CNc2cccc3cccnc23)c1
- IC50 [1]: 1130 nM

SMILES: O=C(NO)c1ccc(CNc2cccc3c2CCCC3)cc1
- IC50 [1]: 25.3 nM

SMILES: O=C(NO)c1ccc(CNc2ccc3ncccc3c2)cc1
- IC50 [1]: 4.78 nM

SMILES: O=C(NO)c1ccc(CNc2cccc3cn[nH]c23)cc1
- IC50 [1]: 3.56 nM

SMILES: O=C(/C=C/c1ccc(CNc2cccc3ncccc23)cc1)NO
- IC50 [1]: 25.3 nM

SMILES: O=C(NO)c1ccc(CNc2cccc3nccnc23)cc1
- IC50 [1]: 5.89 nM

SMILES: O=C(NO)c1ccc(CNc2cncc3ccccc23)cc1
- IC50 [1]: 2.31 nM
